Assay results: publication PMC8208316 (Chemical Science, 2021)
Where “and” joins values, the source holds several entries; their conditions need not be identical. Equal values may be shown once.

Key:
[1] = Kinetics of RSSH release; assay type: physicochemical; conditions: for half-life at 100 µM: phosphate buffered saline with MMTS (1 mM) as RSSH trap, pH 7.4; for phenol byproduct 4a–f yield: precursor 100 μM, MMTS 1 mM, pH 7.4 PBS containing DTPA, HPLC
Procedure, shortened: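 Test compound (100 μM) incubated at 37 °C with MMTS (1 mM) as RSSH trap in PBS (pH 7.4, 100 mM) containing DTPA (100 μM). Timed aliquots quenched with 0.1% formic acid and analysed by HPLC: precursor at 240 nm, phenol at 275 nm. First-order rate constants from single-exponential fits; average of three experiments.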

[2] = system: H9c2 cardiac myoblasts; experiment: Protection from H2O2-mediated oxidative stress, CCK-8 viability assay; assay type: cell-based, rat
[3] = COS release in the presence of thiols by membrane inlet mass-spectrometry; assay type: physicochemical; conditions: 50 μM precursor, NAC 0.25 mM, PBS pH 7.4, 37 °C
[4] = system: H9c2 cardiac myoblasts; experiment: Protection from H2O2-mediated oxidative stress, Sytox green viability assay; assay type: cell-based, rat; conditions: pretreatment 4 and 8 h, then H2O2 200 μM
[5] = system: H9c2 cardiac myoblasts; experiment: Intracellular sulfane sulfur detection using the SSP4 probe; assay type: cell-based, rat
Procedure, shortened: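 H9c2 cells loaded with SSP4 (20 μM) plus CTAB (500 μM) for 20 min, then washed with serum-free medium. Test compound added at 0–200 μM. Plate-reader fluorescence (ex 482 nm, em 515 nm) read at set times over 3 h and normalised to the 0 μM value at each time. Mean ± SEM, n = 3 per group, three independent experiments.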

[6] = Decomposition of precursors in the presence of thiol; assay type: physicochemical
[7] = 10 equiv. MMTS, PBS pH 7.4, 100 mM, 37 °C

With COC(=O)C(NC(C)=O)C(C)(C)SSC(=O)Oc1ccccc1 (stereo not drawn) [1a] the “k, disappearance of precursor (first-order)” value [1, 7] was 0.00539 min⁻¹, the “k, formation of phenol (first-order)” value [1, 7] was 0.00533 min⁻¹ and the half-life at 100 µM [1] was 2.15 ± 0.0333 h. For the same molecule, the “phenol byproduct 4a–f yield” value ([1]; 37 °C) was 92% and 92 ± 2%, the “protection against H2O2-mediated toxicity (cell viability, CCK-8)” value (“protection … (cell viability, CCK-8)” for short) ([2]; pretreatment 5 μM for 8 h, then H2O2 200 μM) was “shows protection” and the “protection … (cell viability, CCK-8)” value ([2]; pretreatment 4 h (0–50 μM), then H2O2 200 μM 2 h) was “dose-dependent decrease of H2O2-induced toxicity”. For the same molecule, the “COS production with respect to precursor 13” value [3] was “approximately 20%”, the “protection against H2O2-mediated toxicity (Sytox)” value [4] was “consistently shows protective effects” and the “SSP4 fluorescence signal (intracellular sulfane sulfur)” value ([5]; 50 μM) was “did not observe a significant increase”. The “SSP4 fluorescence intensity (intracellular sulfane sulfur)” value ([5]; 100 and 200 μM, over 3 h) was “dose-dependent increases in fluorescence intensity” and the “formation of byproduct 9a (indication of RSSH yield)” value ([6]; 5 equiv. N-acetylcysteine methyl ester) was 53%.
With COC(=O)C(NC(C)=O)C(C)(C)SSC(=O)Oc1ccc(C)cc1 (stereo not drawn) [1b] the half-life at 100 µM [1] was 2.28 ± 0.0667 h and the “phenol byproduct 4a–f yield” value ([1]; 37 °C) was 93 ± 4%.
In the case of COC(=O)C(NC(C)=O)C(C)(C)SSC(=O)Oc1ccc(OC)cc1 (stereo not drawn) [1c], the half-life at 100 µM [1] is reported as 2.45 ± 0.0333 h and the “phenol byproduct 4a–f yield” value ([1]; 37 °C) is reported as 92 ± 1%.
For COC(=O)C(NC(C)=O)C(C)(C)SSC(=O)Oc1ccc(F)cc1 (stereo not drawn) [1d], the half-life at 100 µM [1] was 1.6 ± 0.05 h and the “phenol byproduct 4a–f yield” value ([1]; 37 °C) was 96 ± 6%.
In the case of COC(=O)C(NC(C)=O)C(C)(C)SSC(=O)Oc1ccc(C#N)cc1 (stereo not drawn) [1f], the half-life at 100 µM [1] is reported as 0.467 ± 0.0167 h and the “phenol byproduct 4a–f yield” value ([1]; 37 °C) is reported as 97 ± 2%.
For COC(=O)C(CSSSCC(NC(C)=O)C(=O)OC)NC(C)=O [N-Ac-OMe-Cys-(S)3, N-acetyl O-methyl cysteine trisulfide, reference compound], the “SSP4 fluorescence signal in H9c2 cells compared with 1a” value [5] was “higher fluorescence signal”.
With COC(=O)C(NC(C)=O)C(C)(C)SSC(=O)OCc1ccccc1 (stereo not drawn) [compound 8] the half-life at 100 µM [1] was 37.2 ± 1.57 h, the “COS generation in the presence of NAC (comparison)” value [3] was “slower COS generation” and the “decomposition rate in the presence of thiol with respect to 1a” value ([6]; in the presence of thiol) was “about six times slower”.
In the case of Oc1ccccc1 [phenol, reference compound], the “protection … (cell viability, CCK-8)” value ([2]; 50 μM for 4 and 8 h, then H2O2 200 μM 2 h) is reported as “no protective effect”.
